Source: PubChem BioAssay (several laboratories)
Only some compounds are listed: those with a hit (about 0.75% of all), similar ones and a draw of the others.
NCF1 inh: p47phox (human) inhibition. P14598. p47phox/p22phox peptide binding, fluorescence polarization, 2 h. inhibition, % at 24.7 µM. actives 0.53% (n = 220,000). AID 1274;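 active = inhibition above about 30%, limit read from the data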;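 also: 0% = p47phox with labelled peptide and 100% = labelled peptide alone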
Target sequence (P14598 whole entry, looked up): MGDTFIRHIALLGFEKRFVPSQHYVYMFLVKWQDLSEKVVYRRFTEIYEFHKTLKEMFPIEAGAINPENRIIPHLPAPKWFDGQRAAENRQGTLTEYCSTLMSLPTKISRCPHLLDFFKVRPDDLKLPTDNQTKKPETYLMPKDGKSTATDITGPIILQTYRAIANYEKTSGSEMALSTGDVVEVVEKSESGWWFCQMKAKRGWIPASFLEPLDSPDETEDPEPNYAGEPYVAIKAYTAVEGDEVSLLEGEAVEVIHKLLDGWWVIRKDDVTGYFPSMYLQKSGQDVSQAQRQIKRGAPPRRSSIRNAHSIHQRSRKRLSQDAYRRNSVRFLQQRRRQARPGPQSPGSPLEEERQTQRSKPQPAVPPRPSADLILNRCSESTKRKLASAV
MDM2 E3 inh: inhibitors of human Mdm2 E3 ubiquitin ligase; actives 0.11% (n = 210,000); signal enhancement, % at 5 µM; cell-based MDM2 ubiquitination luciferase reporter, 2 h; 0 = plate control, 100 = twice control, blank-subtracted; Q00987;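 active = signal enhancement of 30% or more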;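 also: luminescence tracks abundance of the self-degrading MDM2-luciferase fusion protein; higher signal means inhibition of MDM2 E3 ligase activity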
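Timing – 2 h compound exposure at 37 °C · Assay system – mammalian cells stably expressing self-ubiquitinating, self-degrading MDM2 E3–luciferase fusion · Amount – 2000 cells seeded into each well · Measure – % luminescence enhancement versus blank-corrected plate control mean · Measured by – SteadyLite luminescence, 15 min reagent step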
Rad51 HR inh: blocks human Rad51 in homologous recombination; Q06609; hRad51 DNA strand exchange, fluorescence dequenching; inhibition, % at 10 µM; actives 0.085% (n = 200,000); AID 1385;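 active = inhibition above 40% at the single screening dose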;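 also: 0% = DMSO control wells and 100% = blanks with heterologous ssDNA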
Target sequence (Q06609 whole entry, looked up): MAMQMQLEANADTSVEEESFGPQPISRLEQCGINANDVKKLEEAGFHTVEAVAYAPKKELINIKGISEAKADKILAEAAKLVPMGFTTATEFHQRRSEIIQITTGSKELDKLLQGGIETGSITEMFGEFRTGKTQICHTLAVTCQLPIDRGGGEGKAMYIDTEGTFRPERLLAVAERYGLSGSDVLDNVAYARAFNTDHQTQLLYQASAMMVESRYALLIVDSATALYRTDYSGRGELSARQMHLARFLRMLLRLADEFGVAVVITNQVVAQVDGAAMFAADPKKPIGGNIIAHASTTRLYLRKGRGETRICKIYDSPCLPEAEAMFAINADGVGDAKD
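material = hRad51 filaments on single-stranded DNA | timing = filaments 15 min 37 °C, then compound 30 min | signal = FRET fluorescence dequenching, excitation 485 nm, emission 520 nm | benchmarks = control wells and blank wells on each plate | evaluation = percent inhibition relative to plate controls and blanks | compound = 10 µM final, single point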
TbHK1 inh: blocks Trypanosoma brucei hexokinase 1 activity | recombinant TbHK1, G6PDH-coupled NADH A340 | inhibition, % at 10 µM | actives 0.11% (n = 220,000);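 active = inhibition of 50% or more in the single-dose primary screen; inactive = inhibition below 50%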
Active calls of the source: *; . = not tested or not shown; + = active, no number; ! = not confirmed by another sample.

SMILES | NCF1 inh | MDM2 E3 inh | Rad51 HR inh | TbHK1 inh
O=C(CSC1CN(C(c2ccccc2)c2ccccc2)C1)N/N=C/c1ccccc1 | 0.6 | -2.2 | 14.4 | 10.4
O=C(Nc1ccc(Nc2ccncc2)cc1)c1ccc(Nc2ccnc3ccc([N+](=O)[O-])cc23)cc1[N+](=O)[O-] | 71.4* | -7.7 | 21.3 | -68.1
CN(C)Cc1cc(C(C)(C)C)cc(C(C)(C)C)c1O | -10.5 | -7.5 | . | -4.1
Cc1nnc(SCc2ccccc2)[nH]c1=O | -4.3 | -0.9 | -7.1 | -4.8
CC(=O)Nc1nc(CCN2C(=O)c3ccccc3C2=O)cs1 | 45.3* | 4.9 | -1.7 | 0.3
CCc1noc(C)c1C(=O)Nc1nnc(C2CCCCC2)s1 | -7.1 | -5.6 | -18.1 | -1.0
CCOC(=O)C1=C(C)OC(N)=C(C#N)C1c1cc2ccccc2nc1N1CCCCC1 (stereo not drawn) | 81.4* | -11.1 | -3.7 | -10.0
O=C(OCC(O)COC(=O)c1cccnc1)c1cccnc1 | -4.6 | -16.2 | 8.6 | -3.1
NC(=O)Nc1ccc(C(=O)OCC(=O)NC2CCCCC2)cc1 | -4.9 | -15.6 | 3.7 | 1.3
Fc1ccccc1-c1nc2ccccc2[nH]1 | -5.7 | -11.2 | 4.8 | -1.6
Cc1ccc(-n2nnnc2-c2ccco2)cc1 | -11.9 | 0.2 | 2.7 | -4.1
CCOC(=O)c1c(N)sc(C(N)=O)c1C | -9.9 | -13.0 | 6.4 | -7.0
Nc1ccc(-n2nnnc2-c2ccco2)cc1 | 59.1* | -12.1 | . | 2.4
CC[n+]1c(C)cc2c(sc3ccccc32)c1C | 33.5* | -6.4 | -7.0 | 2.2
O=S(=O)(c1cc(Cl)ccc1Cl)n1ccnc1 | 146.9* | -4.8 | 0.6 | 3.4
COc1ccccc1Oc1ccc2c(c1)C(=O)N(c1cccc3ncccc13)C2=O | 36.4* | . | . | -9.3
O=C(CCS(=O)(=O)c1cc(Br)cc2c1N(C(=O)C1CC1)CC2)N1CCN(c2ccccn2)CC1 | -3.6 | -4.1 | -3.9 | -3.2
C#CCOCCOCCOCCNc1nc(N2CCN(C(=O)[C@H](Cc3ccc(O)cc3)n3cc([C@@H](N)C(C)CC)nn3)CC2)nc(N2CCN(C(=O)[C@H](Cc3cc4ccccc4[nH]3)n3cc([C@@H](N)Cc4ccc(O)cc4)nn3)CC2)n1 (stereo partly drawn) | 33.0* | -6.7 | . | 11.4
O=C(Nc1ccc(Nc2ccncc2)cc1)c1ccc([N+](=O)[O-])cc1 | 1.7 | -24.4 | 13.1 | -24.6
O=C(NNc1cc(N2CCOCC2)nc(N2CCOCC2)n1)c1ccc([N+](=O)[O-])cc1 | 49.2* | -88.9 | -7.9 | -6.3
COc1cc(CC(=O)OCC(=O)Nc2ccc(Cl)c(S(=O)(=O)N(C)C)c2)cc(OC)c1OC | 33.6* | -3.0 | . | -4.3
COc1ccc(OCC(=O)N/N=C/c2ccsc2)cc1 | 73.8* | -10.2 | -2.6 | 6.8
C#CCOCCOCCOCCNc1nc(N2CCN(C(=O)C(Cc3cc4ccccc4[nH]3)n3cc(C(N)C(C)CC)nn3)CC2)nc(N2CCN(C(=O)C(Cc3cc4ccccc4[nH]3)n3cc(C(N)C(C)CC)nn3)CC2)n1 (stereo not drawn) | 67.4* | . | . | -6.3
Cn1c(=O)c2c(SCCN3CCOCC3)nc(C3CCCC3)nc2n(C)c1=O | 3.1 | -13.2 | -1.2 | -1.8
N#Cc1nc(Cc2ccccc2)oc1NCCN1CCOCC1 | -1.3 | 32.0* | -7.5 | 37.9
SMILES | NCF1 inh | MDM2 E3 inh | Rad51 HR inh | TbHK1 inh
COc1ccc(C2=NN(C3=NN=C(N)Cc4ncnn43)C(O)(C(F)(F)F)C2)cc1 (stereo not drawn) | -10.8 | -3.6 | 56.4* | 0.2
CCOC(=O)/C(C)=C1\NC(C)(C)Cc2ccccc21 | 62.1* | -45.9 | -24.7 | 3.3
COC(=O)c1cc(C(=O)OC)cc(-n2c(C)cc(C(=O)COC(=O)CNS(=O)(=O)c3ccc(C)cc3)c2C)c1 | -66.8 | 8.1 | 6.8 | 4.0
Cc1ccsc1-c1nc(CN(C)C(C2CC2)C2CC2)c(C)o1 | -14.5 | -6.6 | 0.7 | 2.2
CCOC(=O)C1=C(c2ccccc2)O/C(=C(/C#N)C(F)(F)F)S1 | -105.5 | 68.2* | 0.7 | -8.3
CC(C)(C)c1ccc(NC(=O)Nc2ccc(F)cc2)cc1 | -3.6 | -17.5 | -6.2 | -3.0
CCOc1ccc2c(c1)S/C(=C\c1cccs1)C(=O)N2 | -23.2 | . | -19.2 | -1.0
COc1ccc2[nH]c3c4c(ccc3c2c1)C(=O)C=CC4=O | 30.5* | 32.0* | -22.7 | -12.7
Cn1c(Oc2ccccc2NCc2cccc(Br)c2)cc(=O)n(C)c1=O | -5.2 | 0.5 | 7.4 | -5.9
CN(C)c1cccc2c(S(=O)(=O)N3CCOCC3)cccc12 | 58.8* | -10.3 | -3.3 | -19.3
Cc1ccc(C(=O)COC(=O)c2ccc3c(c2)C(=O)N(c2cccc4ncccc24)C3=O)cc1C | 73.1* | -4.4 | 0.6 | -7.4
Cc1ccc(CCN2CC(C(=O)NCCN3CCCCCC3)CC2=O)cc1 (stereo not drawn) | -9.3 | -12.1 | -6.4 | -0.6
COc1ccc(N2C(=O)C(CC(=O)Nc3ccc(F)cc3)N(CCc3ccc(OC)c(OC)c3)C2=O)cc1 (stereo not drawn) | -7.9 | -9.1 | -2.8 | 15.9
CCOC(=O)c1oc2cccc(O)c2c1CN(Cc1ccccc1)C(C)=O | 32.8* | -6.2 | -3.3 | -7.6
c1ccc2[nH]c(-c3ccnc4ccccc34)nc2c1 | +! | -17.9 | -6.0 | -16.6
COc1ccc(Cl)cc1C(=O)C1CCCN(Cc2cnc(N3CCOCC3)s2)C1 (stereo not drawn) | 47.1* | -7.0 | 13.3 | -10.2
CCOC(=O)C1=C(C)OC(N)=C(C#N)C1c1cc(C)sc1C (stereo not drawn) | -12.5 | -11.9 | 3.2 | -9.5
N#Cc1nc(Cc2cccc3ccccc23)oc1NCCCN1CCOCC1 | 3.6 | -7.8 | -1.3 | -28.9
CC(C)CNC(=O)c1cc([N+](=O)[O-])ccc1N1CCCCC1 | -10.1 | -16.0 | 10.8 | 24.1
OCCC1CN(Cc2ccc(Oc3ncccn3)cc2)CCN1C1CCCC1 (stereo not drawn) | -4.5 | -2.8 | -19.6 | -4.1
O=C(OCC(=O)N1CCc2ccccc2C1)c1cccc([N+](=O)[O-])c1 | -4.6 | -14.9 | -6.9 | 2.6
CCOC(=O)Nc1ccc(C)cc1NC(=O)OCC | -13.0 | -16.8 | . | -4.6
O=C(NCc1ccccc1)c1cccc(COc2ccc3c(c2)CCC3)c1 | -24.9 | -63.4 | -3.7 | 7.5
CCN(CC)C1=NS(=O)(=O)c2cc([N+](=O)[O-])ccc21 | 56.4* | 2.2 | -4.5 | -2.6
COc1ccc(/C=C/C(=O)NC(=S)NCc2ccccc2)cc1OC | -11.8 | -6.0 | -0.9 | -32.3
SMILES | NCF1 inh | MDM2 E3 inh | Rad51 HR inh | TbHK1 inh
Cc1ccc(CCN2CC(C(=O)NCCCN3CCCCCC3)CC2=O)cc1 (stereo not drawn) | 38.0* | -0.2 | 0.4 | -25.0
COc1ccc(-c2cnnc(N/N=C/c3ccc(O)c(OC)c3)n2)cc1 | -3.0 | -11.2 | -6.9 | -9.9
Cc1ccccc1OCCn1cnc2c(N)ncnc21 | 40.9* | -25.9 | 3.0 | 6.6
Cc1ccc(C)c(NC(=O)CSc2nnc(-c3ccncc3)n2N)c1 | 34.1* | -10.5 | -1.8 | -9.4
O=C(Cn1cnc2ccccc2c1=O)N1CCOCC1 | -13.2 | . | -4.8 | -1.9
COc1ccc2nc(/C=N/NC(=O)CCCCCNC(=O)OC(C)(C)C)ccc2c1 | -5.2 | . | . | -42.4
Cc1nc(NC(=O)CN2CCC(O)(c3ccc(F)cc3)CC2)sc1C | -11.0 | . | 8.4 | 3.3
